Data on 17 compounds can be found in ChEMBL document CHEMBL5321266, “Discovery of a Series of Indane-Containing NBTIs with Activity against Multidrug-Resistant Gram-Negative Pathogens” (ACS Med Chem Lett, 2023).

The test system of series [1] is Acinetobacter baumannii. Description: Antibacterial activity against Acinetobacter baumannii ATCC 19606 incubated for 20 to 24 hrs by CLSI based broth microdilution method. In kind it is functional. Conditions: time 20-24 hrs. A general note: Broth dilution looks for growth in wells or tubes with falling amounts of substance.
Series [2] addresses T1, DNA gyrase (Escherichia coli, UniProt P0AES4+P0AES6). Description: Inhibition of Escherichia coli DNA gyrase ATPase activity incubated for 80 mins. It counts as protein-complex assay.
The target of series [3] is Voltage-gated inwardly rectifying potassium channel KCNH2 (Homo sapiens, UniProt Q12809). Description: Inhibition of human ERG expressed in CHO cells by automated path clamp method. The conditions noted are these: for inhibition (INH): human, cho. In kind it is toxicity, cell-based. In a few lines: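 Patch-clamp electrophysiology on the hERG ion channel, recorded at 37 °C; the IC₅₀ was determined.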

Series [4] relates to Pseudomonas aeruginosa. Description: Antibacterial activity against Pseudomonas aeruginosa ATCC 27853 incubated for 20 to 24 hrs by CLSI based broth microdilution method. Conditions: time 20-24 hrs. In kind it is functional.
Series [5] has as its system Klebsiella pneumoniae. Description: Antibacterial activity against Klebsiella pneumoniae ATCC BAA-1705 incubated for 20 to 24 hrs by CLSI based broth microdilution method. It counts as functional. Conditions: time 20-24 hrs.
For series [6], the system named is Escherichia coli. Description: Antibacterial activity against Escherichia coli ATCC 25922 incubated for 20 to 24 hrs by CLSI based broth microdilution method. It counts as functional. The conditions noted are these: time 20-24 hrs.
Series [7] can be described thus: Inhibition of Escherichia coli topoisomerase 4 decatenation activity using kDNA as substrate preincubated for 5 mins followed by enzyme addition and measured after 1 hr by agarose gel electrophoresis method.
The target in series [8] is DNA topoisomerase 2-alpha (Homo sapiens, UniProt P11388). Description: Inhibition of human topoisomerase 2 alpha decatenation activity using kDNA as substrate preincubated for 5 mins followed by enzyme addition and measured after 1 hr by agarose gel electrophoresis.
The target in series [9] is T1, DNA gyrase. Description: Inhibition of Escherichia coli DNA gyrase supercoiling activity using relaxed pBR322 DNA as substrate preincubated for 5 mins followed by enzyme addition and measured after 1 hr by agarose gel electrophoresis. In kind it is protein-complex assay.

Structures are written as SMILES. In brackets after ≈: the same amount, converted by molar mass.

Sequence of Voltage-gated inwardly rectifying potassium channel KCNH2 (Q12809 whole entry): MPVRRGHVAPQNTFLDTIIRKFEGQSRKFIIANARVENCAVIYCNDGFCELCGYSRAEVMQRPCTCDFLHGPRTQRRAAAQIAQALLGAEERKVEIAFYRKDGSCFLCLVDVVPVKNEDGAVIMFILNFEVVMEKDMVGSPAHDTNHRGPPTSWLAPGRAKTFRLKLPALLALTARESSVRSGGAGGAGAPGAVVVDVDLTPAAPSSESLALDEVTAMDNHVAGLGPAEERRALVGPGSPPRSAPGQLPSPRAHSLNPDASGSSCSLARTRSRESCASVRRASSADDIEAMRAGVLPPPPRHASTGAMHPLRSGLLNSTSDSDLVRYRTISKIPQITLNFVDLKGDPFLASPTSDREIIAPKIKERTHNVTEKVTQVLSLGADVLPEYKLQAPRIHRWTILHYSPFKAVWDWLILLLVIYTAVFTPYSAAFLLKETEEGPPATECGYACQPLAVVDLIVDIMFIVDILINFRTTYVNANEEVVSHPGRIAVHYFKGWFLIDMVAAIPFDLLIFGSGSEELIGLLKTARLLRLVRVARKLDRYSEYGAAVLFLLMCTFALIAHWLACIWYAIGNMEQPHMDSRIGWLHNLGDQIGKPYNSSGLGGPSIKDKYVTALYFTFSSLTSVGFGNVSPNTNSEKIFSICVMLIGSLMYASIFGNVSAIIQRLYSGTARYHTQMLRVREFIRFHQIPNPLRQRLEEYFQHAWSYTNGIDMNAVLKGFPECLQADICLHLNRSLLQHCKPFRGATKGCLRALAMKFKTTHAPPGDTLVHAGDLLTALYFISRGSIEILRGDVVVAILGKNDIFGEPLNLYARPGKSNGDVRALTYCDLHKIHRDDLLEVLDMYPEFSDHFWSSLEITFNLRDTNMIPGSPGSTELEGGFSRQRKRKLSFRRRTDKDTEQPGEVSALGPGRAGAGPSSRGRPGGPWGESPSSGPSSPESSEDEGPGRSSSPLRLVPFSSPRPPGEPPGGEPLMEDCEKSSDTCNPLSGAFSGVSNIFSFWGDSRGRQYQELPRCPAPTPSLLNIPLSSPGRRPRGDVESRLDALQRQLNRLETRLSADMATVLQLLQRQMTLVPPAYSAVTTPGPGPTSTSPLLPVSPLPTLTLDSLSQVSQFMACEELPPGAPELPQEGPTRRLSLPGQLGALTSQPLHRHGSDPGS
Sequence of DNA topoisomerase 2-alpha (P11388 whole entry): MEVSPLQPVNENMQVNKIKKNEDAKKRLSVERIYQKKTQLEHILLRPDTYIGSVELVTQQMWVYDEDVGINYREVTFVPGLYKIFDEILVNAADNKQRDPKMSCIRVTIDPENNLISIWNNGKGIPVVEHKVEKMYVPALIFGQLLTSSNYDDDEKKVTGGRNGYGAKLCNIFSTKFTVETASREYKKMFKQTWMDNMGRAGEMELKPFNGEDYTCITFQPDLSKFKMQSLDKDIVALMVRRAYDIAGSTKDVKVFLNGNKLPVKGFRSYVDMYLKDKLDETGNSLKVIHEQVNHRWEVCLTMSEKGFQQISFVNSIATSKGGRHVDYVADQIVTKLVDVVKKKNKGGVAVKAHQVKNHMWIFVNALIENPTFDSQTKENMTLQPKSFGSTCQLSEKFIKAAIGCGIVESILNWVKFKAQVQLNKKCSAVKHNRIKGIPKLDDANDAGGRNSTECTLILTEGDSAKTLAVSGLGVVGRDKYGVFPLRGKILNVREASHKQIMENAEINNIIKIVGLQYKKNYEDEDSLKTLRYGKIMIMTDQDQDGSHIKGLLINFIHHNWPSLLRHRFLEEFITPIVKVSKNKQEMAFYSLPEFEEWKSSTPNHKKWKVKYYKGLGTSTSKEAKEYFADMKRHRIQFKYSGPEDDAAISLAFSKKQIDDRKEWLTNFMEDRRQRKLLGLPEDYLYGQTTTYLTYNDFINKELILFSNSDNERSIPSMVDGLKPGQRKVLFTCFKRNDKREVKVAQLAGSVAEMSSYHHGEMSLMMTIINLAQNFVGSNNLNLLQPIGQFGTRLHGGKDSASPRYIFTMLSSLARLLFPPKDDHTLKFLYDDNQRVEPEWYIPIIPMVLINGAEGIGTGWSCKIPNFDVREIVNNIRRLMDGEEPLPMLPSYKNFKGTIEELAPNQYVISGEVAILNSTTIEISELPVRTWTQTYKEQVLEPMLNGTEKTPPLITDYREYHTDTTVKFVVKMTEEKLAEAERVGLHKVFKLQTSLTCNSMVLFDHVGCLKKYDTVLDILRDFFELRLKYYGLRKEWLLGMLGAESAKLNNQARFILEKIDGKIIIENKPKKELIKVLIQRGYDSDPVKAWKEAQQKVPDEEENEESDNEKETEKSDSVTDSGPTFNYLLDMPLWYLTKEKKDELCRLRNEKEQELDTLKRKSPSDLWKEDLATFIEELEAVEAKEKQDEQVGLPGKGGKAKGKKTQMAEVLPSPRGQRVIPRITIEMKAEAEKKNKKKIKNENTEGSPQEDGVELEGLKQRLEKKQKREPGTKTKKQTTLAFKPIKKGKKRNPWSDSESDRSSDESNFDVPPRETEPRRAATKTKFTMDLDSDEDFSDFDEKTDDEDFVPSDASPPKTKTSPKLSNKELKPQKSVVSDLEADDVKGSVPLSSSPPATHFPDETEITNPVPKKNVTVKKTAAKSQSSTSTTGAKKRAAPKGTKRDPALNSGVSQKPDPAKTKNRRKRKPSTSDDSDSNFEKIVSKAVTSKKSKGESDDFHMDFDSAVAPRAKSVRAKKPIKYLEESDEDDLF

A word on the MIC: it is the smallest concentration in the dilution series that meets the test's criterion for growth inhibition. A high value points to weaker potency. What is called IC50 is the concentration that gives 50% inhibition. Turning to `O=C1COc2ccc(N3CC(CCNC4Cc5cccc(Cl)c5C4)OC3=O)nc2N1` (stereo not given), the minimal inhibitory concentration (MIC) in series [1] turned out to be 4 µg/mL (≈ 9.33 µM); in series [4], 16 µg/mL (≈ 37.3 µM); in series [5] it was 16 µg/mL (≈ 37.3 µM); in series [6], 2 µg/mL (≈ 4.66 µM). Further, in series [2], the half-inhibitory concentration (IC50) worked out at 290 nM. The “inhibition (INH)” value in series [3] is “Active”.
Take `N#Cc1cccc2c1CC(CNCCC1CN(c3ccc4c(n3)NC(=O)CO4)C(=O)O1)C2` (stereo not given): the MIC was 0.125 µg/mL (≈ 0.288 µM) in series [1], 0.5 µg/mL (≈ 1.15 µM) in series [4], 1 µg/mL (≈ 2.31 µM) in series [5] and not above 0.06 µg/mL in series [6]. Further, the half-inhibitory concentration (IC50) in series [2] is 21 nM; in [3], 900 nM; in series [7] it was 160 nM; in [8] it was more than 100000 nM; in series [9], 100 nM.
Take `O=C1COc2ccc(N3CC(CCNCC4Cc5cccc(Cl)c5C4)OC3=O)nc2N1` (stereo not given): the MIC in series [1] worked out at 0.125 µg/mL (≈ 0.282 µM); in [4], 2 µg/mL (≈ 4.52 µM); in [5] it was 2 µg/mL (≈ 4.52 µM); in series [6], 0.125 µg/mL (≈ 0.282 µM). The IC50 in series [2] was found to be 90 nM. For the same compound, the “inhibition (INH)” value in series [3] is recorded as “Active”.
Consider `O=c1cc(NCC2CN(CC3Cc4ccnc(Cl)c4C3)C2)c2cc(F)ccc2o1` (stereo not given), for which the MIC in [1] amounted to 4 µg/mL (≈ 9.66 µM); in series [4], 8 µg/mL (≈ 19.3 µM); in series [5], 32 µg/mL (≈ 77.3 µM); in series [6], 2 µg/mL (≈ 4.83 µM). This compound returned an IC50 in [2] of 160 nM. For the same compound, the “inhibition (INH)” value in series [3] is “Active”.
For `O=C1COc2ccc(N3CC(CNCC4Cc5cccc(Cl)c5C4)OC3=O)nc2N1` (stereo not given), the minimal inhibitory concentration (MIC) in [1] turned out to be 1 µg/mL (≈ 2.33 µM); in series [4], 8 µg/mL (≈ 18.7 µM); in series [5] it was 32 µg/mL (≈ 74.6 µM); in series [6], 0.5 µg/mL (≈ 1.17 µM). The IC50 in series [2] was found to be 230 nM. The “inhibition (INH)” value in [3] is “Active”.
Take `O=C1COc2ccc(N3CC(CNCCC4Cc5cccc(Cl)c5C4)OC3=O)nc2N1` (stereo not given): the MIC amounted to 0.25 µg/mL (≈ 0.564 µM) in [1], 1 µg/mL (≈ 2.26 µM) in [4], 4 µg/mL (≈ 9.03 µM) in [5] and 0.25 µg/mL (≈ 0.564 µM) in series [6]. The IC50 in series [2] came to 90 nM. The “inhibition (INH)” value in series [3] is on record as “Active”.
As for `O=C1COc2ccc(N3CC(CCCNC4Cc5ccccc5C4)OC3=O)nc2N1` (stereo not given), the minimal inhibitory concentration (MIC) in [1] came to 8 µg/mL (≈ 19.6 µM); in series [4], 8 µg/mL (≈ 19.6 µM); in series [5], 16 µg/mL (≈ 39.2 µM); in [6], 2 µg/mL (≈ 4.9 µM). For the same compound, the IC50 in [2] was 270 nM. The “inhibition (INH)” value in [3] was “Active”.
On to `N#Cc1cccc2c1CC(NCCCC1CN(c3ccc4c(n3)NC(=O)CO4)C(=O)O1)C2` (stereo not given), for which the MIC is 0.5 µg/mL (≈ 1.15 µM) in [1], 2 µg/mL (≈ 4.61 µM) in series [4], 2 µg/mL (≈ 4.61 µM) in [5] and 0.25 µg/mL (≈ 0.577 µM) in series [6]. Besides, 57 nM corresponded to half-maximal inhibition in [2] (IC50). Also, in series [3], the “inhibition (INH)” value is listed as “Active”.
Regarding `O=C1COc2ccc(N3CC(CCNCC4Cc5ccccc5C4)OC3=O)nc2N1` (stereo not given), the minimal inhibitory concentration (MIC) was found to be 2 µg/mL (≈ 4.9 µM) in series [1], 8 µg/mL (≈ 19.6 µM) in series [4], 8 µg/mL (≈ 19.6 µM) in series [5] and 1 µg/mL (≈ 2.45 µM) in [6]. This compound yielded an IC50 in [2] of 180 nM. The “inhibition (INH)” value in series [3] was “Active”.
With `O=C1COc2ccc(N3CC(CCNCC4Cc5cccc(F)c5C4)OC3=O)nc2N1` (stereo not given), the minimum inhibitory concentration (MIC) in [1] was 0.5 µg/mL (≈ 1.17 µM); in [4] it was 4 µg/mL (≈ 9.38 µM); in [5], 4 µg/mL (≈ 9.38 µM); in series [6], 0.5 µg/mL (≈ 1.17 µM). The same compound registered a half-maximal inhibitory concentration (IC50) in [2] of 100 nM. The “inhibition (INH)” value in series [3] is recorded as “Active”.
Regarding `O=C1COc2ccc(N3CC(CCCNC4Cc5cccc(F)c5C4)OC3=O)nc2N1` (stereo not given), the MIC in series [1] is 1 µg/mL (≈ 2.34 µM); in series [4], 4 µg/mL (≈ 9.38 µM); in series [5], 4 µg/mL (≈ 9.38 µM); in series [6] it was 0.5 µg/mL (≈ 1.17 µM). In addition, 120 nM corresponded to half-maximal inhibition in [2] (IC50). In series [3], the “inhibition (INH)” value is recorded as “Active”.
Take `O=C1COc2ccc(N3CC(CNC4Cc5cccc(Cl)c5C4)OC3=O)nc2N1` (stereo not given): the minimal inhibitory concentration (MIC) in [1] was 4 µg/mL (≈ 9.64 µM); in series [4], more than 64 µg/mL; in [5], more than 64 µg/mL; in series [6], 8 µg/mL (≈ 19.3 µM). For the same compound, the 50% inhibitory concentration (IC50) in series [2] worked out at 580 nM. Moreover, the “inhibition (INH)” value in [3] is recorded as “Active”.
For `O=C1COc2ccc(N3CC(CCCNC4Cc5cccc(Cl)c5C4)OC3=O)nc2N1` (stereo not given), the minimum inhibitory concentration (MIC) in series [1] came to 0.5 µg/mL (≈ 1.13 µM); in [4], 2 µg/mL (≈ 4.52 µM); in series [5], 2 µg/mL (≈ 4.52 µM); in [6], 0.25 µg/mL (≈ 0.564 µM). Moreover, in [2], the half-inhibitory concentration (IC50) is 72 nM. Further, in [3], the “inhibition (INH)” value is listed as “Active”.
Regarding `O=C1COc2ccc(N3CC(CCNCCC4Cc5cccc(Cl)c5C4)OC3=O)nc2N1` (stereo not given), the minimal inhibitory concentration (MIC) in [1] is 1 µg/mL (≈ 2.19 µM); in series [4], 4 µg/mL (≈ 8.75 µM); in series [5], 8 µg/mL (≈ 17.5 µM); in series [6], 0.5 µg/mL (≈ 1.09 µM). In series [2], this compound displayed an IC50 of 120 nM. The “inhibition (INH)” value in [3] was “Active”.
Regarding `O=C1COc2ccc(N3CC(CCCNC4CCc5c(Cl)cccc54)OC3=O)nc2N1` (stereo not given), the MIC in series [1] came to 8 µg/mL (≈ 18.1 µM); in [4], 8 µg/mL (≈ 18.1 µM); in series [5] it was 16 µg/mL (≈ 36.1 µM); in [6], 2 µg/mL (≈ 4.52 µM). In addition, the midpoint of inhibition in [2], the IC50, lay at 190 nM. Also, in series [3], the “inhibition (INH)” value is reported as “Active”.
Turning to `O=C1COc2ccc(N3CC(CCCNC4Cc5ccc(Cl)cc5C4)OC3=O)nc2N1` (stereo not given), the MIC in series [1] worked out at 4 µg/mL (≈ 9.03 µM); in series [4], 16 µg/mL (≈ 36.1 µM); in [5] it was 8 µg/mL (≈ 18.1 µM); in [6], 2 µg/mL (≈ 4.52 µM). This compound also displayed an IC50 in series [2] of 250 nM. Further, the “inhibition (INH)” value in series [3] is “Active”.
With `O=C1COc2ccc(N3CC(CCCNC4Cc5ccc(F)cc5C4)OC3=O)nc2N1` (stereo not given), the MIC in series [1] was 4 µg/mL (≈ 9.38 µM); in series [4], 16 µg/mL (≈ 37.5 µM); in series [5], 8 µg/mL (≈ 18.8 µM); in [6] it was 1 µg/mL (≈ 2.34 µM). Also, half-maximal inhibition in series [2] (IC50) was put at 160 nM. Besides, in series [3], the “inhibition (INH)” value is recorded as “Active”.
